Measurements reported in ChEMBL document CHEMBL1135797, “Carbonic anhydrase activators: high affinity isozymes I, II, and IV activators, incorporating a beta-alanyl-histidine scaffold” (2002).

Experiments:
[1] = target: Carbonic anhydrase 1 (Homo sapiens) (UniProt P00915); experiment: In vitro carbonic anhydrase activation in human cloned Carbonic anhydrase I (hCA I)
Homo sapiens [2] = species on record: Homo sapiens; experiment: (§1) Ex vivo carbonic anhydrase activation after 30 min incubation of human erythrocytes with 5 uM activator Histamine; format: functional
Method in brief: (§2)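 Freshly isolated human blood washed in Tris buffer (pH 7.40, 5 mM), erythrocytes incubated with 5 µM activator solution at 37 °C with gentle stirring; cells washed three times to remove unbound compound, lysed in distilled water, centrifuged; CA activity of lysate measured by 4-nitrophenyl acetate esterase assay (400 nm, pH 7.40, 25 °C). Untreated cells taken as 100%.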

Homo sapiens [3] = species on record: Homo sapiens; experiment: (§3) Ex vivo carbonic anhydrase activation after 60 min incubation of human erythrocytes with 5 uM activator Histamine; format: functional; method in brief: as §2
[4] = target: Carbonic anhydrase 2 (Homo sapiens) (UniProt P00918); experiment: In vitro carbonic anhydrase activation in human cloned Carbonic anhydrase II (hCA II)
[5] = target: T1, Carbonic anhydrase 4 (Bos taurus) (UniProt Q95323); experiment: In vitro carbonic anhydrase IV activation in bovine lung microsomes.; conditions: Microsome
T1 sequence (whole entry): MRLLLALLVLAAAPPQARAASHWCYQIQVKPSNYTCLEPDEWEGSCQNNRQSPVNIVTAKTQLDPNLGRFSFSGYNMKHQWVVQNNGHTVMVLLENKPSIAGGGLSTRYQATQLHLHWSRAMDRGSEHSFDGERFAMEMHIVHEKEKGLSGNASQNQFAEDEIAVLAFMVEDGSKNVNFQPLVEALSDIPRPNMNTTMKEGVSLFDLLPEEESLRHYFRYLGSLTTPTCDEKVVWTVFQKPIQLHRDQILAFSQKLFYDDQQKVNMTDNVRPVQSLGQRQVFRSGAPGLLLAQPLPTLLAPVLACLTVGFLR
Method in brief: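 CA IV isolated from bovine lung microsomes and quantified by ethoxzolamide titration; used at 39 nM. 4-Nitrophenyl acetate hydrolysis initial rates followed at 400 nm, 25 °C, pH 7.40, substrate 2×10-2 to 1×10^-6 M. Activator preincubated with enzyme 15 min at room temperature. Dilutions down to 0.1 nM. Non-enzymatic rate subtracted. KA given as mean of at least three determinations.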

Homo sapiens [6] = species on record: Homo sapiens; experiment: as §1; format: functional; remark: listed apart in the source
Method in brief: (§4)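 Fresh human blood washed repeatedly with 5 mM Tris pH 7.40 and centrifuged; erythrocytes incubated with 5 µM activator at 37 °C with gentle stirring. Cells washed three times with buffer to remove unbound compound, lysed in distilled water and centrifuged. Lysate CA activity measured by 4-nitrophenyl acetate esterase assay at 400 nm. Buffer-only cells set as 100%.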

Homo sapiens [7] = species on record: Homo sapiens; experiment: as §3; format: functional; method in brief: as §4; remark: listed apart in the source

Sequence of Carbonic anhydrase 1 (Homo sapiens) (P00915 2-261 limits assumed): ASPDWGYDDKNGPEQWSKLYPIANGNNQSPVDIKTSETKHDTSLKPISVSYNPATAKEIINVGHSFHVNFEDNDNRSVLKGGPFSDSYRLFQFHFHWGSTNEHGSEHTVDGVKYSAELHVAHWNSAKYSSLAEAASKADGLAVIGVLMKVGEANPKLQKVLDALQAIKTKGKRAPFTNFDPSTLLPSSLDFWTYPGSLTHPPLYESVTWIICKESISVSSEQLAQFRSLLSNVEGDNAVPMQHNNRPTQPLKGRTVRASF

| Structure (SMILES) | KA [1] [µM] | CA (Homo sapiens [2]) [%] | CA (Homo sapiens [3]) [%] | KA [4] [µM] | KA [5] [µM] | CA (Homo sapiens [6]) [%] | CA (Homo sapiens [7]) [%] |
| --- | --- | --- | --- | --- | --- | --- | --- |
| NCCc1c[nH]cn1 [HISTAMINE] | 2 | 121 | 130 |  |  |  |  |
| O=C(CCNC(=O)[C@H](Cc1c[nH]cn1)NC(=O)CCNC(=O)NS(=O)(=O)c1ccc(F)cc1)N[C@@H](Cc1c[nH]cn1)C(=O)O | 0.002 |  |  | 0.01 | 0.005 | 254 | 283 |
| Cc1ccccc1S(=O)(=O)NC(=O)NCCC(=O)N[C@@H](Cc1c[nH]cn1)C(=O)NCCC(=O)N[C@@H](Cc1c[nH]cn1)C(=O)O | 0.004 | 236 | 267 | 0.02 | 0.008 |  |  |
